# In ChEMBL document CHEMBL2440094, “Thiazolidinone-peptide hybrids as dengue virus protease inhibitors with antiviral activity in cell culture” (J Med Chem, 2013):
# Active and inactive are the calls of the source. The calls are words filed in the database; no cut-off is given here. Square brackets hold non-standard residues; d marks the D form. Peptide text beside a SMILES is read from it. * marks the point of attachment. Nle = CCCC[C@H](N)C(=O)O; Bz = O=C(c1ccccc1)*
# Assays:
# Dengue virus [1] = assay: Inhibition of Dengue virus NS2B-NS3 protease expressed in Escherichia coli BL 21 (DE3) using Abz-Nle-Lys-Arg-Arg-Ser-3-(NO2)Tyr as substrate at 50 uM after 15 mins
# [2] = Inhibition of Dengue virus NS2B-NS3 protease expressed in Escherichia coli BL 21 (DE3) using Abz-Nle-Lys-Arg-Arg-Ser-3-(NO2)Tyr as substrate assessed as enzyme-inhibitor complex by Cornish-Bowden plot analysis; details: in the assay text read “Dixon plot” for “Cornish-Bowden plot”
# In short: (§1)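 DEN2 NS2B–NS3 FRET assay run at inhibitor 0–6 μM (prior-series compounds 5–50 μM) and substrate 50, 100, 150 and 200 μM, in triplicate, with inner-filter correction. Ki from Dixon plots (1/v vs [I]) and Ki′ from Cornish-Bowden plots (S/v vs [I]). Inhibition mode assigned from these plots.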
# West Nile virus = assay: Inhibition of West Nile virus NS2B-NS3 protease expressed in Escherichia coli BL 21 (DE3) using Abz-Gly-Leu-Lys-Arg-Gly-Gly-3-(NO2)Tyr as substrate at 50 uM after 15 mins
# Huh-7 = assay: Cytotoxicity against human HuH7 cells at <50 uM after 48 hrs by firefly reporter assay; format: cell-based; details: huh-7, 48 h
# In short: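 Uninfected Huh-7 cells stably expressing firefly luciferase, seeded 5000/well and incubated overnight at 37 °C. Compound added at 1.56–50 μM, plus 100, 200 and 400 μM, then incubated as for infected cells (further 48 h after the 4 h point). Firefly luminescence read with 70 μM luciferin and 2 mM ATP. Mean of three wells as percent of DMSO control.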
# [3] = Inhibition of Dengue virus NS2B-NS3 protease expressed in Escherichia coli BL 21 (DE3) using Abz-Nle-Lys-Arg-Arg-Ser-3-(NO2)Tyr as substrate assessed as enzyme-substrate-inhibitor complex by Cornish-Bowden plot analysis; in short: as §1
# Dengue virus [4] = assay: Competitive inhibition of Dengue virus NS2B-NS3 protease expressed in Escherichia coli BL 21 (DE3) using Abz-Nle-Lys-Arg-Arg-Ser-3-(NO2)Tyr as substrate by Cornish-Bowden plot analysis; in short: as §1
# [5] = target: Prothrombin (Homo sapiens) (UniProt P00734); assay: Inhibition of thrombin (unknown origin) using Boc-Val-Pro-Arg-AMC as substrate at 25 uM after 10 mins by continuous fluorimetric assay
# In short: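 Thrombin (10 nM) preincubated 15 min with inhibitor (25 μM final) in 50 mM Tris-HCl pH 7.5, 150 mM NaCl, 0.05% Tween 20. Boc-Val-Pro-Arg-AMC then added to 50 μM (Km 16 μM). Fluorescence (ex 355 nm, em 460 nm) followed for 10 min as slope. Triplicate; percent inhibition versus no-inhibitor control.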
# [6] = Permeability of the compound by PAMPA; format: ADME; details: read-out: permeability
# In short: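 PAMPA with precoated trilayer lipid/oil/lipid membranes, donor wells holding 200 μM compound in PBS pH 7.4 (2% DMSO final), in triplicate. Incubated 5 h at room temperature. Donor and acceptor concentrations determined by UV plate reader or HPLC-UV against calibration curves. Pe and mass retention R calculated.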
# [7] = Inhibition of Dengue virus NS2B-NS3 protease expressed in Escherichia coli BL 21 (DE3) using Abz-Nle-Lys-Arg-Arg-Ser-3-(NO2)Tyr as substrate after 15 mins
# dengue virus type 2 [8] = assay: Antiviral activity against Dengue virus 2 infected in human Huh-7 cells assessed as inhibition of viral replication after 48 hrs by luciferase reporter gene assay; format: functional, organism-based; details: Huh-7, 48 h
# In short: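 Huh-7 cells seeded 5000/well, incubated overnight at 37 °C, then given compound (1.56–50 μM final, 2-fold series in DMEM with 10% FCS). Dengue 2 renilla luciferase reporter virus (MOI 10) added 4 h later. After 48 h at 37 °C, cells lysed and renilla luminescence read with coelenterazine. At least four wells per concentration, expressed relative to DMSO control. EC50 by nonlinear regression.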
# Dengue virus [9] = assay: Mixed type inhibition of Dengue virus NS2B-NS3 protease expressed in Escherichia coli BL 21 (DE3) using Abz-Nle-Lys-Arg-Arg-Ser-3-(NO2)Tyr as substrate by Cornish-Bowden plot analysis; in short: as §1
# dengue virus type 2 [10] = assay: Antiviral activity against Dengue virus 2 infected in human Huh-7 cells assessed as inhibition of virus-induced plaque formation at 50 uM after 48; format: functional, organism-based
# In short: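 Huh-7 cells seeded in 12-well plates and pretreated with compound (50 μM) for 4 h. Infected for 1 h with dengue reporter virus (MOI 5) in the presence of compound, then medium replaced with compound-containing DMEM. Supernatant harvested at 48 h and filtered. Titer determined by plaque assay on Vero cells. Mean ± SD of three independent experiments.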
inhibition (Dengue virus [1]) [%],inhibition (West Nile virus) [%],inhibition (Dengue virus [4]),inhibition [5],Papp [6] [×10⁻⁶ cm/s],IC50 [7] [µM],EC50 (dengue virus type 2 [8]) [µM],inhibition (Dengue virus [9]),SMILES,Ki [2] [µM],Activity (Huh-7),Ki [3] [µM],inhibition (dengue virus type 2 [10])
82.9,13.8,Active,inactive,1.26,10.5,–,–,CCCC[C@H](NC(=O)[C@H](CCCCN)NC(=O)[C@H](CCCNC(=N)N)NC(=O)/C=C/c1ccccc1)C(N)=O,6.9,Non-toxic,> 50,–
98.4,51.1,Active,9.1%,1.69,3.4,–,–,CCCC[C@H](NC(=O)[C@H](CCCCN)NC(=O)[C@H](CCCNC(=N)N)NC(=O)c1ccc(/C=C2\SC(=O)N(C3CCCCC3)C2=O)cc1)C(N)=O,2.3,–,> 10,–
87.1,48.7,–,13.9%,–,–,> 50,–,CCCC[C@H](NC(=O)[C@H](CCCCN)NC(=O)[C@H](CCCNC(=N)N)NC(=O)c1ccc(/C=C2\SC(=S)NC2=O)cc1)C(N)=O,–,Non-toxic,–,–
97.3,64.7,Active,11.3%,1.61,6.2,35.5,–,CCCC[C@H](NC(=O)[C@H](CCCCN)NC(=O)[C@H](CCCNC(=N)N)NC(=O)c1ccc(/C=C2\SC(=S)N(CCCC)C2=O)cc1)C(N)=O,4.7,–,> 10,–
84.6,15.6,Active,inactive,–,6.4,–,–,CCCC[C@H](NC(=O)[C@H](CCCCN)NC(=O)[C@H](CCCNC(=N)N)NC(=O)c1ccc(/C=C/C(N)=O)cc1)C(N)=O,8.2,Non-toxic,> 50,–
99.4,88.2,–,18%,1.11,3.2,41.1,Active,CCCC[C@H](NC(=O)[C@H](CCCCN)NC(=O)[C@H](CCCNC(=N)N)NC(=O)c1ccc(/C=C2\SC(=O)N(Cc3ccc(Cl)cc3)C2=O)cc1)C(N)=O,2.2,Non-toxic,5.4,inactive
96,54.6,–,inactive,0.42,–,31.3,–,C=CCN1C(=O)/C(=C/c2ccc(C(=O)N[C@@H](CCCNC(=N)N)C(=O)N[C@@H](CCCCN)C(=O)N[C@@H](CCCC)C(N)=O)cc2)SC1=S,–,Non-toxic,–,–
99.8,97.7,Active,inactive,2.31,6.1,30.3,–,CCCC[C@H](NC(=O)[C@H](CCCCN)NC(=O)[C@H](CCCNC(=N)N)NC(=O)c1ccc(/C=C2\SC(=S)N(C3CCCC3)C2=O)cc1)C(N)=O,3.6,–,> 10,–
40.9,15.3,–,24.7%,–,–,26,–,CCCC[C@H](NC(=O)[C@H](CCCCN)NC(=O)[C@H](CCCNC(=N)N)NC(=O)/C=C1\SC(=S)N(Cc2ccc(OC)cc2)C1=O)C(N)=O,–,Non-toxic,–,–
68.1,7.7,Active,5.5%,–,13.3,–,–,CCCC[C@H](NC(=O)[C@H](CCCCN)NC(=O)[C@H](CCCNC(=N)N)NC(=O)c1ccccc1)C(N)=O (Bz-Arg-Lys-[Nle]-NH2),11.2,Non-toxic,> 50,–
71.1,14.7,Active,inactive,–,14.1,–,–,CCCC[C@H](NC(=O)[C@H](CCCCN)NC(=O)[C@H](CCCNC(=N)N)NC(=O)c1cccs1)C(N)=O,14.5,Non-toxic,> 50,inactive
88.5,28,Active,13.4%,1.11,5.3,–,–,CCCC[C@H](NC(=O)[C@H](CCCCN)NC(=O)[C@H](CCCNC(=N)N)NC(=O)c1ccc(/C=C(\C#N)C(=O)NC2CC2)cc1)C(N)=O,4,Non-toxic,> 50,inactive
97.6,41.4,Active,16.8%,–,4.8,–,–,CCCC[C@H](NC(=O)[C@H](CCCCN)NC(=O)[C@H](CCCNC(=N)N)NC(=O)c1ccc(/C=C2\SC(=O)N(CCOC(C)=O)C2=O)cc1)C(N)=O,3.6,–,> 10,–
98.2,51.8,–,16%,0.44,2.5,44.9,Active,CCCC[C@H](NC(=O)[C@H](CCCCN)NC(=O)[C@H](CCCNC(=N)N)NC(=O)c1ccc(/C=C2\SC(=O)N(C3CCCC3)C2=O)cc1)C(N)=O,1.8,–,7.9,–
97.6,66.7,Active,9.3%,–,4.8,–,–,CCCC[C@H](NC(=O)[C@H](CCCCN)NC(=O)[C@H](CCCNC(=N)N)NC(=O)c1ccc(/C=C2\SC(=O)N(Cc3ccc(C)cc3)C2=O)cc1)C(N)=O,3.1,–,> 10,–
99.4,63.7,–,20.3%,0.43,2.9,–,Active,CCCC[C@H](NC(=O)[C@H](CCCCN)NC(=O)[C@H](CCCNC(=N)N)NC(=O)c1ccc(/C=C2\SC(=O)N(Cc3ccc(F)cc3)C2=O)cc1)C(N)=O,1.5,–,5.2,–
89,35,–,14.8%,–,–,> 50,–,CCCC[C@H](NC(=O)[C@H](CCCCN)NC(=O)[C@H](CCCNC(=N)N)NC(=O)c1ccc(/C=C2\SC(=S)N(C)C2=O)cc1)C(N)=O,–,Non-toxic,–,–
97,47.2,Active,12.3%,–,3.3,–,–,CCCC[C@H](NC(=O)[C@H](CCCCN)NC(=O)[C@H](CCCNC(=N)N)NC(=O)c1ccc(/C=C2\SC(=O)N(Cc3ccc(OC)cc3)C2=O)cc1)C(N)=O,2.2,–,> 10,–
100,52.4,Active,18.4%,1.18,3.5,> 50,–,CCCC[C@H](NC(=O)[C@H](CCCCN)NC(=O)[C@H](CCCNC(=N)N)NC(=O)c1ccc(/C=C2\SC(=O)N(CCCC)C2=O)cc1)C(N)=O,3.4,–,> 10,–
74.5,45,–,14.3%,–,–,26.8,–,CCCC[C@H](NC(=O)[C@H](CCCN)NC(=O)[C@H](CCCNC(=N)N)NC(=O)c1ccc(/C=C2\SC(=O)N(Cc3ccccc3)C2=O)cc1)C(N)=O,–,Non-toxic,–,inactive
